Data as given in ChEMBL document CHEMBL1629583, “Establishment of in vitro susceptibility testing methodologies and comparative activities of piperacillin in combination with the penem {beta}-lactamase inhibitor BLI-489” (2009).
Values after ≈ are worked out from the molar mass of the structure shown.

Legend:
Type in all cases: functional
[1] = test system: Klebsiella aerogenes; experiment: Antimicrobial activity against Enterobacter aerogenes clinical isolate after 18 to 22 hrs by broth microdilution method in presence of beta-lactamase inhibitor Tazobactam
Outline: (§1)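 Piperacillin-tazobactam was tested on recent clinical isolates by CLSI broth microdilution in Mueller-Hinton II broth, with tazobactam at constant 4 μg/ml. Wells held 10^5 CFU/ml and were incubated 18 to 22 h at 35°C in ambient air. MIC was the lowest concentration with no growth visible to the unaided eye.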

[2] = test system: Acinetobacter lwoffii; experiment: Antimicrobial activity against Acinetobacter lwoffii clinical isolate after 18 to 22 hrs by broth microdilution method in presence of beta-lactamase inhibitor Tazobactam; outline: as §1
[3] = test system: Peptostreptococcus anaerobius; experiment: Antimicrobial activity against Peptostreptococcus anaerobius clinical isolate after 18 to 22 hrs by broth microdilution method in presence of beta-lactamase inhibitor BLI-489
[4] = test system: Citrobacter freundii; experiment: Antimicrobial activity against Citrobacter freundii clinical isolate after 18 to 22 hrs by broth microdilution method in presence of beta-lactamase inhibitor BLI-489
Outline: (§2)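 CLSI broth microdilution in Mueller-Hinton II broth. Piperacillin serial dilutions were combined with BLI-489 held constant at 4 μg/ml. Inoculum was 10^5 CFU/ml. Plates were incubated 18 to 22 h at 35°C in ambient air. MIC was the lowest concentration completely inhibiting growth seen by the unaided eye. Piperacillin-tazobactam interpretive criteria were applied.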

[5] = test system: Enterococcus gallinarum; experiment: Antimicrobial activity against Enterococcus gallinarum clinical isolate after 18 to 22 hrs by broth microdilution method in presence of beta-lactamase inhibitor Tazobactam
Outline: (§3)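 Piperacillin-tazobactam was tested by CLSI broth microdilution in Mueller-Hinton II broth against clinical isolates. Inoculum was 10^5 CFU/ml, with 18 to 22 h incubation at 35°C in ambient air. MIC was read as the lowest concentration completely inhibiting visible growth.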

[6] = test system: Bacteroides uniformis; experiment: Antimicrobial activity against Bacteroides uniformis clinical isolate after 18 to 22 hrs by broth microdilution method in presence of beta-lactamase inhibitor Tazobactam
[7] = test system: Clostridium perfringens; experiment: Antimicrobial activity against Clostridium perfringens clinical isolate after 18 to 22 hrs by broth microdilution method
[8] = test system: Bacteroides fragilis; experiment: Antimicrobial activity against Bacteroides fragilis clinical isolate after 18 to 22 hrs by broth microdilution method in presence of beta-lactamase inhibitor BLI-489
[9] = test system: Enterococcus casseliflavus; experiment: Antimicrobial activity against Enterococcus casseliflavus clinical isolate after 18 to 22 hrs by broth microdilution method in presence of beta-lactamase inhibitor Tazobactam; outline: as §1
[10] = test system: Acinetobacter johnsonii; experiment: Antimicrobial activity against Acinetobacter johnsonii clinical isolate after 18 to 22 hrs by broth microdilution method in presence of beta-lactamase inhibitor BLI-489; outline: as §2
[11] = test system: Klebsiella pneumoniae; experiment: Antimicrobial activity against Klebsiella pneumoniae clinical isolate after 18 to 22 hrs by broth microdilution method in presence of beta-lactamase inhibitor Tazobactam; outline: as §3
[12] = test system: Moraxella catarrhalis; experiment: Antimicrobial activity against Moraxella catarrhalis clinical isolate after 18 to 22 hrs by broth microdilution method in presence of beta-lactamase inhibitor Tazobactam; outline: as §3

Q: For CCN1CCN(C(=O)N[C@@H](C(=O)N[C@@H]2C(=O)N3[C@@H]2SC(C)(C)[C@@H]3C(=O)O)c2ccccc2)C(=O)C1=O [PIPERACILLIN], which MIC50 [1] is on record?
A: 64 µg/mL

Q: And the MIC90 [1]?
A: 128 µg/mL

Q: What about the MIC50 [2] of the same compound?
A: ≤ 0.12 µg/mL

Q: And the MIC90 [2]?
A: 32 µg/mL

Q: What about the MIC [3] of the same compound?
A: ≤ 0.015 µg/mL

Q: And the MIC50 [3]?
A: ≤ 0.015 µg/mL

Q: And the MIC90 [3]?
A: ≤ 0.015 µg/mL

Q: What about the MIC50 [4] of the same compound?
A: 2 µg/mL

Q: And the MIC90 [4]?
A: 16 µg/mL

Q: What about the MIC50 [5] of the same compound?
A: 4 µg/mL

Q: What about the MIC90 [5] of the same compound?
A: 16 µg/mL

Q: What about the MIC50 [6] of the same compound?
A: 0.5 µg/mL

Q: And the MIC90 [6]?
A: 4 µg/mL

Q: And the MIC50 [7]?
A: 0.06 µg/mL (≈ 0.116 µM)

Q: And the MIC90 [7]?
A: 0.25 µg/mL (≈ 0.483 µM)

Q: What about the MIC50 [8] of the same compound?
A: 0.25 µg/mL

Q: And the MIC90 [8]?
A: 0.5 µg/mL

Q: What about the MIC50 [9] of the same compound?
A: 4 µg/mL

Q: And the MIC90 [9]?
A: 16 µg/mL

Q: What about the MIC50 [10] of the same compound?
A: 4 µg/mL

Q: And the MIC90 [10]?
A: 16 µg/mL

Q: What about the MIC50 [11] of the same compound?
A: 2 µg/mL

Q: And the MIC90 [11]?
A: 16 µg/mL

Q: What about the MIC [12] of the same compound?
A: ≤ 0.004 µg/mL

Q: And the MIC50 [12]?
A: ≤ 0.004 µg/mL

Q: And the MIC90 [12]?
A: 0.008 µg/mL
